From ChEMBL document CHEMBL4364256, “Design, synthesis and biological evaluation of antimicrobial diarylimine and -amine compounds targeting the interaction between the bacterial NusB and NusE proteins” (Eur J Med Chem, 2019)
Converted amounts (≈) assume the structure as drawn.

What was measured:
Streptococcus pneumoniae = experiment: Antimicrobial activity against Streptococcus pneumoniae ATCC 49619 incubated for 20 hrs by microdilution method; format: functional; conditions: ATCC 49619, 20 h
Summary of the method: (§1)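 Broth microdilution MIC testing done following CLSI guidelines.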

Staphylococcus aureus [1] = experiment: microbe, parasite or virus in culture; conditions: ATCC 29213, 20 h
Acinetobacter baumannii = experiment: Antimicrobial activity against Acinetobacter baumannii ATCC 19606 incubated for 20 hrs by microdilution method; format: functional; conditions: ATCC 19606 = CIP 70.34 = JCM 6841, 20 h; summary of the method: as §1
[2] = microbe, parasite or virus in culture; conditions: Enterobacter cloacae, ATCC 13047, 20 h
Bacillus subtilis = experiment: Inhibition of N-terminal LgBiT-fused Bacillus subtilis NusB expressed in Escherichia coli BL21(DE3)pLysS interaction with C- terminal SmBiT-fused Bacillus subtilis NusE expressed in Escherichia coli BL21(DE3)pLysS at 100 uM preincubated for 10 mins followed by NusE addition and measured after 10 mins by nano-glo luciferase assay relative to control
Summary of the method: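 NusB and NusE were mixed 1:1 at 1 µM in PBS, with compound at 100 µM. The read-out was percent inhibition of the NusB-NusE interaction.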

Enterococcus faecium = experiment: Antimicrobial activity against Enterococcus faecium ATCC 19433 incubated for 20 hrs by microdilution method; format: functional; conditions: ATCC 19433, 20 h; summary of the method: as §1
Staphylococcus aureus [3] = experiment: microbe, parasite or virus in culture; conditions: ATCC 25923, 20 h
Pseudomonas aeruginosa = experiment: Antimicrobial activity against Pseudomonas aeruginosa ATCC 27853 incubated for 20 hrs by microdilution method; format: functional; conditions: ATCC 27853, 20 h; summary of the method: as §1
Streptococcus pyogenes = experiment: Antimicrobial activity against Streptococcus pyogenes ATCC 19615 incubated for 20 hrs by microdilution method; format: functional; conditions: ATCC 19615, 20 h; summary of the method: as §1
[4] = test system: Enterococcus casseliflavus; experiment: Antimicrobial activity against Enterococcus casseliflavus ATCC 25788 incubated for 20 hrs by microdilution method; format: functional; conditions: ATCC 25788, 20 h; summary of the method: as §1
Staphylococcus aureus [5] = experiment: Antimicrobial activity against Staphylococcus aureus USA300/ST8 incubated for 20 hrs by microdilution method; conditions: USA300 ST8, 20 h
Staphylococcus aureus [6] = experiment: Antimicrobial activity against CA-methicillin-resistant Staphylococcus aureus W4 ST338 incubated for 20 hrs by microdilution method; format: functional; conditions: W4 ST338, 20 h
Summary of the method: (§2)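 MIC determined by microdilution following Clinical & Laboratory Standards Institute (CLSI) guidelines, read in µg/mL, against a panel of hospital- and community-acquired MRSA strains.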

[7] = test system: Staphylococcus epidermidis; experiment: Antimicrobial activity against Staphylococcus epidermidis ATCC 12228 incubated for 20 hrs by microdilution method; format: functional; conditions: ATCC 12228, 20 h; summary of the method: as §1
Staphylococcus aureus [8] = experiment: Antimicrobial activity against Staphylococcus aureus ST22 11B086169 incubated for 20 hrs by microdilution method; format: functional; conditions: ST22 11B086169, 20 h; summary of the method: as §2
[9] = Antimicrobial activity against Staphylococcus saprophyticus ATCC 15305 incubated for 20 hrs by microdilution method; format: functional, Staphylococcus saprophyticus subsp. saprophyticus; conditions: ATCC 15305, 20 h; summary of the method: as §1
Staphylococcus aureus [10] = experiment: Antimicrobial activity against Staphylococcus aureus ATCC BAA43 incubated for 20 hrs by microdilution method; format: functional; conditions: ATCC BAA43, 20 h; summary of the method: as §2
Staphylococcus aureus [11] = experiment: Antimicrobial activity against CA-methicillin-resistant Staphylococcus aureus W48 ST217 incubated for 20 hrs by microdilution method; conditions: W48 ST217, 20 h
Staphylococcus aureus [12] = experiment: Antimicrobial activity against CA-methicillin-resistant Staphylococcus aureus W47 ST30 incubated for 20 hrs by microdilution method; format: functional; conditions: W47 ST30, 20 h; summary of the method: as §2
Staphylococcus aureus [13] = experiment: Antimicrobial activity against Staphylococcus aureus HA W231 ST45 incubated for 20 hrs by microdilution method; format: functional; conditions: HA W231 ST45, 20 h; summary of the method: as §2
Staphylococcus aureus [14] = experiment: Antimicrobial activity against Staphylococcus aureus ATCC BAA44 incubated for 20 hrs by microdilution method; format: functional; conditions: ATCC BAA44, 20 h; summary of the method: as §2
Staphylococcus aureus [15] = experiment: Antimicrobial activity against Staphylococcus aureus ST239 incubated for 20 hrs by microdilution method; format: functional; conditions: CN79, 20 h; summary of the method: as §2
Staphylococcus aureus [16] = experiment: Antimicrobial activity against Staphylococcus aureus HA W235 ST5 incubated for 20 hrs by microdilution method; format: functional; conditions: HA W235 ST5, 20 h; summary of the method: as §2
Staphylococcus aureus [17] = experiment: Antimicrobial activity against CA-methicillin-resistant Staphylococcus aureus W45 ST59 incubated for 20 hrs by microdilution method; conditions: W45 ST59, 20 h
Streptococcus agalactiae = experiment: Antimicrobial activity against Streptococcus agalactiae ATCC 12386 incubated for 20 hrs by microdilution method; format: functional; conditions: ATCC 12386, 20 h; summary of the method: as §1
Staphylococcus aureus [18] = experiment: Antimicrobial activity against CA-methicillin-resistant Staphylococcus aureus W46 ST59 incubated for 20 hrs by microdilution method; conditions: W46 ST59, 20 h

Compound	MIC (Streptococcus pneumoniae)	MIC (Staphylococcus aureus [1])	MIC (Acinetobacter baumannii)	MIC [2]	inhibition (Bacillus subtilis)	MIC (Enterococcus faecium)	MIC (Staphylococcus aureus [3])	MIC (Pseudomonas aeruginosa)	also measured
O=C(O)c1cccc(NCc2cc([N+](=O)[O-])ccc2O)c1	> 256 µg/mL	> 256 µg/mL	> 256 µg/mL	> 256 µg/mL	50.8%	> 256 µg/mL	> 256 µg/mL	> 256 µg/mL	–
O=C(O)c1cn(C2CC2)c2cc(N3CCNCC3)c(F)cc2c1=O [CIPROFLOXACIN]	–	0.5 to 1 µg/mL (≈ 1.51 to 3.02 µM)	2 µg/mL (≈ 6.04 µM)	–	–	4 µg/mL (≈ 12.1 µM)	0.5 to 1 µg/mL (≈ 1.51 to 3.02 µM)	–	MIC (Streptococcus pyogenes): 0.5 µg/mL (≈ 1.51 µM); MIC [4]: 4 µg/mL (≈ 12.1 µM); MIC (Staphylococcus aureus [5]): 4 µg/mL (≈ 12.1 µM); MIC (Staphylococcus aureus [6]): 0.5 µg/mL (≈ 1.51 µM); MIC [7]: 0.0625 µg/mL (≈ 0.189 µM); MIC (Staphylococcus aureus [8]): 4 µg/mL (≈ 12.1 µM); MIC [9]: 0.5 µg/mL (≈ 1.51 µM); MIC (Staphylococcus aureus [10]): 2 µg/mL (≈ 6.04 µM); MIC (Staphylococcus aureus [11]): 4 µg/mL (≈ 12.1 µM); MIC (Staphylococcus aureus [12]): 0.5 µg/mL (≈ 1.51 µM); MIC (Staphylococcus aureus [13]): 2 µg/mL (≈ 6.04 µM); MIC (Staphylococcus aureus [14]): 4 µg/mL (≈ 12.1 µM); MIC (Staphylococcus aureus [15]): 4 µg/mL (≈ 12.1 µM); MIC (Staphylococcus aureus [16]): 4 µg/mL (≈ 12.1 µM); MIC (Staphylococcus aureus [17]): 0.25 µg/mL (≈ 0.754 µM); MIC (Streptococcus agalactiae): 4 µg/mL (≈ 12.1 µM); MIC (Staphylococcus aureus [18]): 0.25 µg/mL (≈ 0.754 µM)

Continued, in another order:

MIC (Streptococcus pneumoniae)	MIC (Staphylococcus aureus [1])	MIC (Acinetobacter baumannii)	MIC [2]	inhibition (Bacillus subtilis)	MIC (Enterococcus faecium)	MIC (Staphylococcus aureus [3])	MIC (Pseudomonas aeruginosa)	Compound	also measured
8 µg/mL (≈ 28.4 µM)	16 µg/mL (≈ 56.9 µM)	> 256 µg/mL	> 256 µg/mL	57.1%	32 µg/mL (≈ 114 µM)	32 µg/mL (≈ 114 µM)	> 256 µg/mL	C#Cc1cccc(NCc2cc(C(=O)OC)ccc2O)c1	–
16 µg/mL (≈ 57.4 µM)	4 µg/mL (≈ 14.4 µM)	> 256 µg/mL	128 µg/mL (≈ 459 µM)	53.6%	32 µg/mL (≈ 115 µM)	8 µg/mL (≈ 28.7 µM)	256 µg/mL (≈ 919 µM)	O=[N+]([O-])c1ccc(O)c(CNc2ccc(Cl)cc2)c1	–
16 µg/mL (≈ 55.9 µM)	16 µg/mL (≈ 55.9 µM)	64 µg/mL (≈ 224 µM)	> 256 µg/mL	78.5%	> 256 µg/mL	4 µg/mL (≈ 14 µM)	> 256 µg/mL	O=C(O)c1cccc(/N=C/c2cc([N+](=O)[O-])ccc2O)c1	–
